Source: ChEMBL document CHEMBL4715736, “Identification of anticancer agents based on the thieno[2,3-b]pyridine and 1H-pyrazole molecular scaffolds” (2016)

Key:
Type in all cases: functional
Settings in all cases: read-out: Activity
K562 = experiment: Growth inhibition of human K562 cells assessed as cell growth at 10 uM incubated for 48 hrs by sulforhodamine B assay relative to control
Outline: (§1)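 Submitted to the NCI Developmental Therapeutics Program for the NCI60 human tumour cell line panel. First screen at a single 10 µM concentration. Read-out is growth relative to untreated control cells set at 100%.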

RPMI-8226 = experiment: Growth inhibition of human RPMI-8226 cells assessed as cell growth at 10 uM incubated for 48 hrs by sulforhodamine B assay relative to control
Outline: (§2)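 Run by the NCI Developmental Therapeutics Program as part of its 60-line human tumour panel. Each compound tested at a single 10 µM dose. Growth expressed as % relative to untreated control cells (100%).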

SR = experiment: Growth inhibition of human SR cells assessed as cell growth at 10 uM incubated for 48 hrs by sulforhodamine B assay relative to control; outline: as §2
A549 = experiment: Growth inhibition of human A549/ATCC cells assessed as cell growth at 10 uM incubated for 48 hrs by sulforhodamine B assay relative to control
Outline: (§3)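 NCI Developmental Therapeutics Program NCI60 panel. Compounds that were active in the 10 µM one-dose screen went on to dose–response testing. Growth at each concentration is expressed relative to untreated control (100%). GI50 (concentration giving 50% of maximal inhibition of proliferation) and TGI (concentration giving total growth inhibition) were derived from the curves.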

NCI-H226 = experiment: Growth inhibition of human NCI-H226 cells assessed as cell growth at 10 uM incubated for 48 hrs by sulforhodamine B assay relative to control; outline: as §1
NCI-H23 = experiment: Growth inhibition of human NCI-H23 cells assessed as cell growth at 10 uM incubated for 48 hrs by sulforhodamine B assay relative to control; outline: as §1
NCI-H322M = experiment: Growth inhibition of human NCI-H322M cells assessed as cell growth at 10 uM incubated for 48 hrs by sulforhodamine B assay relative to control; outline: as §1
COLO 205 = experiment: Growth inhibition of human COLO 205 cells assessed as cell growth at 10 uM incubated for 48 hrs by sulforhodamine B assay relative to control; outline: as §3
HCC 2998 = experiment: Growth inhibition of human HCC 2998 cells assessed as cell growth at 10 uM incubated for 48 hrs by sulforhodamine B assay relative to control; outline: as §3
HCT-116 = experiment: Growth inhibition of human HCT-116 cells assessed as cell growth at 10 uM incubated for 48 hrs by sulforhodamine B assay relative to control; outline: as §1
KM12 = experiment: Growth inhibition of human KM12 cells assessed as cell growth at 10 uM incubated for 48 hrs by sulforhodamine B assay relative to control; outline: as §1
SW-620 = experiment: Growth inhibition of human SW-620 cells assessed as cell growth at 10 uM incubated for 48 hrs by sulforhodamine B assay relative to control; outline: as §2
SF-268 = experiment: Growth inhibition of human SF-268 cells assessed as cell growth at 10 uM incubated for 48 hrs by sulforhodamine B assay relative to control; outline: as §2
SF-295 = experiment: Growth inhibition of human SF-295 cells assessed as cell growth at 10 uM incubated for 48 hrs by sulforhodamine B assay relative to control; outline: as §2
SNB-19 = experiment: Growth inhibition of human SNB-19 cells assessed as cell growth at 10 uM incubated for 48 hrs by sulforhodamine B assay relative to control; outline: as §2
U-251 = experiment: Growth inhibition of human U-251 cells assessed as cell growth at 10 uM incubated for 48 hrs by sulforhodamine B assay relative to control; outline: as §2
LOX IMVI = experiment: Growth inhibition of human LOX IMVI cells assessed as cell growth at 10 uM incubated for 48 hrs by sulforhodamine B assay relative to control; outline: as §1
Malme-3M = experiment: Growth inhibition of human Malme-3M cells assessed as cell growth at 10 uM incubated for 48 hrs by sulforhodamine B assay relative to control; outline: as §1
M14 = experiment: Growth inhibition of human M14 cells assessed as cell growth at 10 uM incubated for 48 hrs by sulforhodamine B assay relative to control; outline: as §1
MDA-MB-435 = experiment: Growth inhibition of human MDA-MB-435 cells assessed as cell growth at 10 uM incubated for 48 hrs by sulforhodamine B assay relative to control; outline: as §1
SK-MEL-28 = experiment: Growth inhibition of human SK-MEL-28 cells assessed as cell growth at 10 uM incubated for 48 hrs by sulforhodamine B assay relative to control; outline: as §2
SK-MEL-5 = experiment: Growth inhibition of human SK-MEL-5 cells assessed as cell growth at 10 uM incubated for 48 hrs by sulforhodamine B assay relative to control; outline: as §2
UACC-62 = experiment: Growth inhibition of human UACC-62 cells assessed as cell growth at 10 uM incubated for 48 hrs by sulforhodamine B assay relative to control; outline: as §2
IGROV-1 = experiment: Growth inhibition of human IGROV-1 cells assessed as cell growth at 10 uM incubated for 48 hrs by sulforhodamine B assay relative to control; outline: as §1
OVCAR-4 = experiment: Growth inhibition of human OVCAR-4 cells assessed as cell growth at 10 uM incubated for 48 hrs by sulforhodamine B assay relative to control; outline: as §2
OVCAR-5 = experiment: Growth inhibition of human OVCAR-5 cells assessed as cell growth at 10 uM incubated for 48 hrs by sulforhodamine B assay relative to control; outline: as §2
OVCAR-8 = experiment: Growth inhibition of human OVCAR-8 cells assessed as cell growth at 10 uM incubated for 48 hrs by sulforhodamine B assay relative to control; outline: as §2
A498 = experiment: Growth inhibition of human A498 cells assessed as cell growth at 10 uM incubated for 48 hrs by sulforhodamine B assay relative to control; outline: as §3
ACHN = experiment: Growth inhibition of human ACHN cells assessed as cell growth at 10 uM incubated for 48 hrs by sulforhodamine B assay relative to control
Outline: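 NCI Developmental Therapeutics Program NCI60 human tumour cell line panel, one-dose primary screen with every compound at 10 µM. Growth is expressed as % of untreated control cells (100%).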

RXF 393 = experiment: Growth inhibition of human RXF 393 cells assessed as cell growth at 10 uM incubated for 48 hrs by sulforhodamine B assay relative to control; outline: as §2
SN12C = experiment: Growth inhibition of human SN12C cells assessed as cell growth at 10 uM incubated for 48 hrs by sulforhodamine B assay relative to control; outline: as §2
UO-31 = experiment: Growth inhibition of human UO-31 cells assessed as cell growth at 10 uM incubated for 48 hrs by sulforhodamine B assay relative to control; outline: as §2
PC-3 = experiment: Growth inhibition of human PC-3 cells assessed as cell growth at 10 uM incubated for 48 hrs by sulforhodamine B assay relative to control; outline: as §2
MDA-MB-468 = experiment: Growth inhibition of human MDA-MB-468 cells assessed as cell growth at 10 uM incubated for 48 hrs by sulforhodamine B assay relative to control; outline: as §1
OVCAR-3 = experiment: Growth inhibition of human OVCAR-3 cells assessed as cell growth at 10 uM incubated for 48 hrs by sulforhodamine B assay relative to control; outline: as §2

| Compound | growth at 10 µM (K562) [%] | growth at 10 µM (RPMI-8226) [%] | growth at 10 µM (SR) [%] | growth at 10 µM (A549) [%] | growth at 10 µM (NCI-H226) [%] | growth at 10 µM (NCI-H23) [%] | growth at 10 µM (NCI-H322M) [%] | growth at 10 µM (COLO 205) [%] | growth at 10 µM (HCC 2998) [%] | growth at 10 µM (HCT-116) [%] | growth at 10 µM (KM12) [%] | growth at 10 µM (SW-620) [%] | growth at 10 µM (SF-268) [%] | growth at 10 µM (SF-295) [%] | growth at 10 µM (SNB-19) [%] | growth at 10 µM (U-251) [%] | growth at 10 µM (LOX IMVI) [%] | growth at 10 µM (Malme-3M) [%] | growth at 10 µM (M14) [%] | growth at 10 µM (MDA-MB-435) [%] | also measured |
| --- | --- | --- | --- | --- | --- | --- | --- | --- | --- | --- | --- | --- | --- | --- | --- | --- | --- | --- | --- | --- | --- |
| Cc1ccc(S(=O)(=O)n2ccc(-c3ccc(OCCCF)cc3)n2)cc1 | 55.4 | 72.8 | 67.4 | 78.8 | 77.6 | 78.7 | 93.7 | 101 | 93.9 | 86.1 | 95 | 103 | 103 | 83.7 | 91.7 | 85 | 92.5 | 101 | 94.7 | 91.3 | growth at 10 µM (SK-MEL-28): 85%; growth at 10 µM (SK-MEL-5): 73.5%; growth at 10 µM (UACC-62): 63.9%; growth at 10 µM (IGROV-1): 92.5%; growth at 10 µM (OVCAR-4): 73.2%; growth at 10 µM (OVCAR-5): 110%; growth at 10 µM (OVCAR-8): 87.7%; growth at 10 µM (A498): 77%; growth at 10 µM (ACHN): 97.4%; growth at 10 µM (RXF 393): 91.8%; growth at 10 µM (SN12C): 80.2%; growth at 10 µM (UO-31): 66.4%; growth at 10 µM (PC-3): 73.5%; growth at 10 µM (MDA-MB-468): 44.4% |
| CC1(C)CCc2cc(-c3ccn(S(=O)(=O)c4ccc(C(C)(C)C)cc4)n3)ccc2O1 | 72.2 | 65.1 | 77.8 | 74.6 | 70.5 | 83.8 | 95.6 | 118 | 98 | 73.1 | 90.5 | 89.7 | 92.1 | 82.6 | 88.2 | 80.8 | 96.5 | 105 | 91.3 | 93 | growth at 10 µM (SK-MEL-28): 92.8%; growth at 10 µM (SK-MEL-5): 78%; growth at 10 µM (UACC-62): 70.4%; growth at 10 µM (IGROV-1): 93.3%; growth at 10 µM (OVCAR-3): 91.8%; growth at 10 µM (OVCAR-4): 63.2%; growth at 10 µM (OVCAR-5): 99.6%; growth at 10 µM (OVCAR-8): 84.5%; growth at 10 µM (A498): 68.4%; growth at 10 µM (ACHN): 87.8%; growth at 10 µM (SN12C): 87.7%; growth at 10 µM (UO-31): 84.8%; growth at 10 µM (PC-3): 72.9%; growth at 10 µM (MDA-MB-468): 52.5% |
| CCOc1ccc(-c2cc(N)n(S(=O)(=O)c3ccc(OC)cc3)n2)cc1 | 105 | 94.1 | 116 | 92.5 | 97.7 | 115 | 102 | 116 | 112 | 96 | 123 | 110 | 109 | 115 | 96.3 | 101 | 105 | 114 | 120 | 101 | growth at 10 µM (SK-MEL-28): 103%; growth at 10 µM (SK-MEL-5): 97.5%; growth at 10 µM (UACC-62): 92.5%; growth at 10 µM (IGROV-1): 96.6%; growth at 10 µM (OVCAR-4): 103%; growth at 10 µM (OVCAR-5): 107%; growth at 10 µM (OVCAR-8): 96.6%; growth at 10 µM (A498): 92.5%; growth at 10 µM (ACHN): 102%; growth at 10 µM (RXF 393): 95.9%; growth at 10 µM (SN12C): 85.5%; growth at 10 µM (UO-31): 91.2%; growth at 10 µM (PC-3): 88.6%; growth at 10 µM (MDA-MB-468): 87.4% |
| CC(=O)Nc1ccc(S(=O)(=O)n2ccc(-c3ccc4c(c3)CCC(C)(C)O4)n2)cc1 | 36.7 | 43.7 | 56.4 | 57.8 | 52.4 | 56.6 | 89 | 88.8 | 83.3 | 29.9 | 67.4 | 82.5 | 77.2 | 60.2 | 73.3 | 66 | 64.1 | 82.5 | 64.7 | 67.3 | growth at 10 µM (SK-MEL-28): 93.1%; growth at 10 µM (SK-MEL-5): 26.3%; growth at 10 µM (UACC-62): 62.4%; growth at 10 µM (IGROV-1): 68%; growth at 10 µM (OVCAR-3): 74.4%; growth at 10 µM (OVCAR-4): 46.2%; growth at 10 µM (OVCAR-5): 96.3%; growth at 10 µM (OVCAR-8): 69.4%; growth at 10 µM (A498): 21.9%; growth at 10 µM (ACHN): 79.3%; growth at 10 µM (SN12C): 89%; growth at 10 µM (UO-31): 67.9%; growth at 10 µM (PC-3): 44.4%; growth at 10 µM (MDA-MB-468): 24.9% |
| O=S(=O)(c1ccccc1)n1ccc(-c2ccc3c(c2)CCO3)n1 | 56 | 62.5 | 73.3 | 78.8 | 64.6 | 78.4 | 91.4 | 96.9 | 90.8 | 89.1 | 91.9 | 93.7 | 92.8 | 83.3 | 83.4 | 73.6 | 85.2 | 94 | 101 | 104 | growth at 10 µM (SK-MEL-28): 86.2%; growth at 10 µM (SK-MEL-5): 70.2%; growth at 10 µM (UACC-62): 73.1%; growth at 10 µM (IGROV-1): 75.7%; growth at 10 µM (OVCAR-4): 70.1%; growth at 10 µM (OVCAR-5): 103%; growth at 10 µM (OVCAR-8): 84%; growth at 10 µM (A498): 71.2%; growth at 10 µM (ACHN): 78.4%; growth at 10 µM (RXF 393): 82.9%; growth at 10 µM (SN12C): 67.9%; growth at 10 µM (UO-31): 51%; growth at 10 µM (PC-3): 84.2%; growth at 10 µM (MDA-MB-468): 42.4% |
